This note sets out measurements from ChEMBL document CHEMBL2417481, “Regioselective synthesis of 6-substituted-2-amino-5-bromo-4(3H)-pyrimidinones and evaluation of their antiviral activity” (Eur J Med Chem, 2013).

Each structure is given as a SMILES string.

This experiment relates to Vaccinia virus. The experiment can be described thus: Antiviral activity against Vaccinia virus Lederle infected in human HEL cells assessed as reduction in virus-induced cytopathogenicity. It is filed as functional, organism-based. Particulars: Orthopoxvirus vaccinia. In short, it runs like this: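 Confluent cell monolayers (Vero, HeLa, HEL or MDCK, as named in each line) were infected with 100 CCID50 of virus while exposed to a range of compound concentrations. Cytopathicity was scored once it was complete in untreated infected controls.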
In general terms: Protection from cytopathic effect is a common read-out in antiviral testing.
In the case of `CCCCCc1nc(N)[nH]c(=O)c1Br`, the concentration for a half-maximal effect (EC50) (as a rule, the midpoint of the concentration-response curve) was more than 100 µM. Next, `Nc1nc2c(ncn2COCCO)c(=O)[nH]1` [ACYCLOVIR]: more than 250 µM; `CCCCc1nc(N)[nH]c(=O)c1Br`: more than 100 µM. Next, `Nc1nc(CC(O)c2ccc(Cl)cc2)c(Br)c(=O)[nH]1` (stereo not given): more than 100 µM; `Nc1nc(CC(O)c2ccccc2C(F)(F)F)c(Br)c(=O)[nH]1` (stereo not given): more than 100 µM.

In the case of `COc1ccc(/C=C/c2nc(N)[nH]c(=O)c2Br)cc1OC`, the EC50 was more than 100 µM. In the case of `Nc1nc(CCc2ccccc2)c(Br)c(=O)[nH]1` it was more than 100 µM; in that of `CC(C)(O)Cc1nc(N)[nH]c(=O)c1Br`, more than 100 µM; in that of `CCCc1nc(N)[nH]c(=O)c1Br`, more than 100 µM. Next, `Cc1cc(C)c(/C=C/c2nc(N)[nH]c(=O)c2Br)c(C)c1`: more than 20 µM.
